The values below come from ChEMBL document CHEMBL4350960, “Structural Basis for E. coli Penicillin Binding Protein (PBP) 2 Inhibition, a Platform for Drug Design” (J Med Chem, 2019).

Test [1] deals with T1, Peptidoglycan D,D-transpeptidase MrdA (Escherichia coli K-12) (UniProt P0AD65).
T1 sequence (whole entry): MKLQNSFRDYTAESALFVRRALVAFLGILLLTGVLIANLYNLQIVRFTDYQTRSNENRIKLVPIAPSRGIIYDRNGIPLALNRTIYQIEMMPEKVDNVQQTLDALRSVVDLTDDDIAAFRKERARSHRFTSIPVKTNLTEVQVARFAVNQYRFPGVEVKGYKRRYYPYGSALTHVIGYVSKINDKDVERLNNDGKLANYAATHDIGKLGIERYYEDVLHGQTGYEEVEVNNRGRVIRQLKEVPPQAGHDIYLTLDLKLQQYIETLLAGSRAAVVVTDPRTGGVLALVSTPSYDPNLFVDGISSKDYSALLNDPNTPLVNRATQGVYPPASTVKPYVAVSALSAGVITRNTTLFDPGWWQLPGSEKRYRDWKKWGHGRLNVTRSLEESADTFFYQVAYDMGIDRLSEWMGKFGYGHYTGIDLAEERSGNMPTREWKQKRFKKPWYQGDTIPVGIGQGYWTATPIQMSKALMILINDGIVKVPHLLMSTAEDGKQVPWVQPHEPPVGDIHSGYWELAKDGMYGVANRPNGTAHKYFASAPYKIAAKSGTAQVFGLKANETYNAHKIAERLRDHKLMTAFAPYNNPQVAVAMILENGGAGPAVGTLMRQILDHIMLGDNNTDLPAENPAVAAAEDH
The test is described as follows: (§1) Inhibition of bocillin-FL binding to Escherichia coli K12 NusA-fused/His6-tagged PBP2 (57 to 615 residues) expressed in Escherichia coli BL21(DE3) preincubated for 30 mins followed by bocillin-FL addition by RT-fluorescence anisotropy method. A general note: Fluorescence polarisation rises when a labelled molecule tumbles more slowly, as on binding a larger partner.

Test [2] has as its target T2, Penicillin-binding protein 1A (Escherichia coli K-12) (UniProt P02918).
T2 sequence (whole entry): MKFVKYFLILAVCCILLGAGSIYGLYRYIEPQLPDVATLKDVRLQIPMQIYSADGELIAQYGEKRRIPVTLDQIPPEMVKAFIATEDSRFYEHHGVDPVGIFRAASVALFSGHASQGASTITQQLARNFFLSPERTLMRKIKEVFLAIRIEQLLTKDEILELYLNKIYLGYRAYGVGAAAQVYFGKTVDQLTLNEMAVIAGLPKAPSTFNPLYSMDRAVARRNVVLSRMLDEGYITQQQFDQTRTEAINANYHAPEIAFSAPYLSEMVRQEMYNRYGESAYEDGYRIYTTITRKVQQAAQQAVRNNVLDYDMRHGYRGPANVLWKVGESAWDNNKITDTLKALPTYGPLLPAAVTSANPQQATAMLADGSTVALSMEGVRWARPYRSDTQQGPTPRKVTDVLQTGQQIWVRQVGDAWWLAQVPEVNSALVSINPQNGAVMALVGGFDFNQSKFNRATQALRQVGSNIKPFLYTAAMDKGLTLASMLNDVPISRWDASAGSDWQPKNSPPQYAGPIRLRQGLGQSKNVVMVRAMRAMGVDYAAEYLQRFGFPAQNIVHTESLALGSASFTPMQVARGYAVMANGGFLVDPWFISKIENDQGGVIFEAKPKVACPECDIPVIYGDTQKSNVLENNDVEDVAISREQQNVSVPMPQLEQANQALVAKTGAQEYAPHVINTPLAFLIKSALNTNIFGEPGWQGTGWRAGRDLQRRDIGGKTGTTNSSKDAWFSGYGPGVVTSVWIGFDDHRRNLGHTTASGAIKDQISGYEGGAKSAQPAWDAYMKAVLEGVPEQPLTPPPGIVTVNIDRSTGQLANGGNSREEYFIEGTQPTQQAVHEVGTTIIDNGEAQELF
Briefly: Inhibition of Escherichia coli PBP1a.

The target in test [3] is T3, Penicillin-binding protein 1B (Escherichia coli K-12) (UniProt P02919).
T3 sequence (whole entry): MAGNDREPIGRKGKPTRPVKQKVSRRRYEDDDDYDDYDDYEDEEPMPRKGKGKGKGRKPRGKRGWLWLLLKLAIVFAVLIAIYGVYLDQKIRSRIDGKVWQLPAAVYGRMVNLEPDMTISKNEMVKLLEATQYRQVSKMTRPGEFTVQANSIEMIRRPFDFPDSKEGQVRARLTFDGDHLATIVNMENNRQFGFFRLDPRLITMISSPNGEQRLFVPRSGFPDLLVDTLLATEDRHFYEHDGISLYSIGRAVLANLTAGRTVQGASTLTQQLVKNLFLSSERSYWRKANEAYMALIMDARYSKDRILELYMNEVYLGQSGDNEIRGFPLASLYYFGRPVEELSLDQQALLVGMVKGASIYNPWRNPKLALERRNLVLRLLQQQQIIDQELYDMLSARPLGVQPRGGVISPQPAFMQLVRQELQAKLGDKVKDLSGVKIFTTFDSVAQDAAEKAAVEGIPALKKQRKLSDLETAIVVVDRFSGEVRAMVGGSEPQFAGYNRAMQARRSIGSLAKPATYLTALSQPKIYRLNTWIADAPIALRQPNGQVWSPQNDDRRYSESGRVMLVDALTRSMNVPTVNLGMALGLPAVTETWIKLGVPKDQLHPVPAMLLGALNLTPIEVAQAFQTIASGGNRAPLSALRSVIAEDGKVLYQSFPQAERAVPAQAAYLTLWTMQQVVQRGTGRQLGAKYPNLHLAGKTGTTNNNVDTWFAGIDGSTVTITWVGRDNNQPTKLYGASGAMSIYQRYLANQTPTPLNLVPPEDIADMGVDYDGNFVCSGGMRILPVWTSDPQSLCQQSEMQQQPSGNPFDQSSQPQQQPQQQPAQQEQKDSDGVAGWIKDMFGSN
Briefly: Inhibition of Escherichia coli PBP1b.

In test [4] the test system is Pseudomonas aeruginosa. The test is described as follows: Antibacterial activity against Pseudomonas aeruginosa UFR49 measured after 16 to 20 hrs by broth microdilution method. The test is classed as functional. In general terms: In broth dilution the organism is exposed to a series of concentrations in liquid medium.
Test [5] relates to Escherichia coli. The test is described as follows: Inhibition of Escherichia coli PBP3.
Test [6] has as its target T4, Peptidoglycan D,D-transpeptidase MrdA (Escherichia coli K-12, UniProt P0AD65).
T4 sequence (P0AD65 whole entry): T1 sequence (whole entry)
The description is as §1.

Test [7] deals with Escherichia coli. Briefly: Antibacterial activity against Escherichia coli UFR39 measured after 16 to 20 hrs by broth microdilution method. Format: functional. An outline of the steps:
(§2)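 Broth microdilution MICs following CLSI M7-A7, run against genotyped carbapenem-resistant E. coli and P. aeruginosa strains.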

In test [8] the test system is Escherichia coli. The test is described as follows: Antibacterial activity against Escherichia coli clinical isolates measured after 16 to 20 hrs by broth microdilution method. Format: functional. An outline of the steps: as §2
Test [9] concerns Pseudomonas aeruginosa. Briefly: Antibacterial activity against Pseudomonas aeruginosa clinical isolates measured after 16 to 20 hrs by broth microdilution method. The test is classed as functional. In short, it runs like this:
as §2

Converted amounts (≈) assume the structure as drawn. The source made the active and inactive calls. The rule behind the calls is not given here.

As a reminder, the MIC is the lowest concentration found to suppress growth. Low readings indicate inhibition by little substance, high ones a need for much substance. In general, IC50 refers to the concentration that inhibits the measured activity by half. A higher IC50 goes with a need for much substance. What is called MIC50 is an inhibitory concentration at the 50% level, which refers to growth in some studies and to a panel of isolates in others. Low readings indicate higher susceptibility, high ones lower susceptibility. The MIC90 is an inhibitory concentration at the 90% level, which refers to growth in some studies and to a panel of isolates in others.

For the compound `O=C1N2CC=C(c3ccncc3)C(C2)N1OS(=O)(=O)[O-].[Na+]` (stereo not drawn), in test [1], the inhibition result is “Active”. In addition, the inhibition entry in test [2], in test [3] and in test [5] was “inactive” in each case. Moreover, in test [4], the MIC is above 32 mg/L.
Take `O=C1N2CC=C(c3ccccn3)C(C2)N1OS(=O)(=O)[O-].[Na+]` (stereo not drawn): the inhibition result in test [1] was “Active”. In addition, the inhibition entry in test [2], in test [3] and in [5] was “inactive” in each case. In test [4], this compound registered an MIC above 32 mg/L.
For the compound `O=C1N2CC=C(c3ncco3)C(C2)N1OS(=O)(=O)[O-].[Na+]` (stereo not drawn), the MIC in test [4] is above 32 mg/L.
In the case of `O=C1N2CC=C(c3cnoc3)C(C2)N1OS(=O)(=O)[O-].[Na+]` (stereo not drawn), in [6], the IC50 was 0.017 µM. In addition, the MIC in test [4] was above 32 mg/L.
The compound `O=C1N2CC=C(c3cnco3)C(C2)N1OS(=O)(=O)[O-].[Na+]` (stereo not drawn) showed an IC50 in [6] of 0.025 µM. The inhibition result in test [2], in test [3] and in test [5] was “inactive” each time. Moreover, the results for the MIC in test [7] and in test [4] were 4 mg/L and above 32 mg/L, respectively.
In test [6], `O=C1N2CC=CC(C2)N1OS(=O)(=O)[O-].[Na+]` (stereo not drawn) returned an IC50 of 0.57 µM. The inhibition entry in test [2], in test [3] and in [5] was “inactive” throughout. Besides, the MIC in test [7] is 16 mg/L; in [4], above 32 mg/L.
As to `O=C1N2CCCC(C2)N1OS(=O)(=O)[O-].[Na+]` (stereo not drawn), in test [6], the IC50 is above 200 µM. Also, the inhibition result in [2], in test [3] and in [5] was “inactive” throughout. Moreover, the minimum inhibitory concentration (MIC) in test [7] and in test [4] was above 32 mg/L throughout.
With `O=C1N2CC=C(c3cccnc3)C(C2)N1OS(=O)(=O)[O-].[Na+]` (stereo not drawn), in [1], the inhibition entry is “Active”. For the same compound, the inhibition result in [2], in test [3] and in test [5] was “inactive” throughout. The MIC in test [4] is above 32 mg/L.
As for `NC(=O)[C@@H]1CC[C@@H]2CN1C(=O)N2OS(=O)(=O)[O-].[Na+]` [AVIBACTAM SODIUM], the MIC50 in test [8] is 32 mg/L; in test [9], above 32 mg/L. Moreover, the MIC90 in test [8] and in [9] was above 32 mg/L each time. In addition, the IC50 in test [6] came out at 0.59 µM. The minimum inhibitory concentration (MIC) in [7] is 16 to 32 mg/L; in [4], above 32 mg/L.
On to `CC(C)(O/N=C(\C(=O)N[C@@H]1C(=O)N2C(C(=O)[O-])=C(C[n+]3ccccc3)CS[C@H]12)c1csc(N)n1)C(=O)O` [CEFTAZIDIME], for which the MIC50 in [8] and in test [9] was above 32 mg/L each time. The MIC90 in [8] and in [9] was above 32 mg/L each time. The MIC is above 256 mg/L in [7] and 64 mg/L (≈ 117 µM) in [4].
For the compound `C[C@@H](O)[C@H]1C(=O)N2C(C(=O)O)=C(S[C@@H]3CN[C@H](C(=O)N(C)C)C3)[C@H](C)[C@H]12` [MEROPENEM], in test [8], the MIC50 was 0.5 mg/L (≈ 1.3 µM) and the MIC90 was above 32 mg/L. In [9], this compound had an MIC50 of 8 mg/L (≈ 20.9 µM) and an MIC90 above 32 mg/L. The compound also showed an MIC in [7] of 128 mg/L (≈ 334 µM).
For `O=C(NNC(=O)[C@@H]1CC[C@@H]2CN1C(=O)N2OS(=O)(=O)O)[C@@H]1CCCNC1` [ZIDEBACTAM], in test [8], the MIC50 amounted to 32 mg/L (≈ 81.8 µM) and the MIC90 is above 32 mg/L. In [9], the MIC50 amounted to 8 mg/L (≈ 20.4 µM) and the MIC90 came out at 16 mg/L (≈ 40.9 µM).
